The subject of assay [1] is J774.A1. In words: Growth inhibition of J774A.1 macrophage cells after 24 hrs by MTT method. The following applies: Mus musculus, J774.A1, 24 h. It counts as functional, cell-based. In a few lines: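 J774A.1 murine macrophages kept at 37°C in RPMI 1640 with 10% FBS. Viability was read 24 h after drug addition.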
In general terms: Tetrazolium dyes change colour on reduction, which living cells bring about.

The target in assay [2] is T1, Ornithine decarboxylase (Leishmania donovani) (UniProt P27116).
T1 sequence (whole entry): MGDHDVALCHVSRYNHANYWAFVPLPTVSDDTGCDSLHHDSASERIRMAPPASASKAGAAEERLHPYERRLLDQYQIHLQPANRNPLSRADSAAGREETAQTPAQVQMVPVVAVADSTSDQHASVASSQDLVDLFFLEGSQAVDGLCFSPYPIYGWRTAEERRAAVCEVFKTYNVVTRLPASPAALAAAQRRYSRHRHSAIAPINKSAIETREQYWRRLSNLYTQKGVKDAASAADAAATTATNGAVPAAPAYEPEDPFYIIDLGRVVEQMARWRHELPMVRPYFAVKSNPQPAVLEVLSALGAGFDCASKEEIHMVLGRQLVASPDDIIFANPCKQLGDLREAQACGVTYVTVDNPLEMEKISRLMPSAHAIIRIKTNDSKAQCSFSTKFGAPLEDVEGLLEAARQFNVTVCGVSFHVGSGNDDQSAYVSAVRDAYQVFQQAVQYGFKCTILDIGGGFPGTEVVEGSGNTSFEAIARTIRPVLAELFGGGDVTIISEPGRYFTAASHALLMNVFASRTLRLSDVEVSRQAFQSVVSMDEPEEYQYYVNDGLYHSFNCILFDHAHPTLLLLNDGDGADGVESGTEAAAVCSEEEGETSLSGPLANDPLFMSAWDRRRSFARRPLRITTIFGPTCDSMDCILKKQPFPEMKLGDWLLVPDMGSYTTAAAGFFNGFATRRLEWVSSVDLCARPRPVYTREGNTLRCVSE
In words: Inhibition of ODC in Leishmania donovani promastigotes at 50 uM after 48 hrs. In a few lines:
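Late-log promastigotes (1 x 10^7) were treated 48 h, then washed in PBS and freeze-thaw lysed in 50 mM Tris-HCl pH 7.5, 10 µM EDTA, 2.5 mM DTT. Released 14CO2 is expressed as nmol CO2/mg protein/h (Bradford). Mean ± SD, n = 3.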

In assay [3] the test system is Leishmania donovani. In words: Reduction of putrescine level in Leishmania donovani promastigotes at 50 uM for after 48 hrs relative to control. It counts as functional. Details: scale not given: the % may be the effect or the level left. In a few lines: (§1)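 Log-phase promastigotes (1 x 10^7) were exposed 48 h and pelleted at 2,000 x g, 4°C. Acid extracts were dansyl-chloride derivatized before column and analysed by C18 reversed-phase HPLC. Values are vs untreated controls, mean ± SD (n = 3), Student's t test, P < 0.05.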

The test system of assay [4] is Leishmania donovani. In words: Reduction of spermidine level in Leishmania donovani promastigotes at 50 uM after 48 hrs relative to control. Further details: scale not given: the % may be the effect or the level left. It is filed as functional. In a few lines:
as §1

Assay [5] relates to Leishmania donovani. In words: Reduction of trypanothione level in Leishmania donovani promastigotes at 50 uM after 48 hrs relative to control. Further details: scale not given: the % may be the effect or the level left. It counts as functional. In outline:
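Log-phase promastigotes were treated 48 h before harvest, compared with untreated controls. Mean ± SD, n = 3, Student's t test.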

In assay [6] the test system is Leishmania donovani. In words: Growth inhibition of Leishmania donovani AG83 promastigotes transfected with episomal ODC gene construct overproducing ODC. It counts as functional, organism-based. In outline: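 Late-log-phase promastigotes, cultured at 22°C in M-199 (Hanks' salts, 25 mM HEPES, 10% FBS, gentamicin), were exposed to drug for 72 h. MTT was then added for 4 h, the reaction was stopped with acidic isopropanol, and absorbance was read at 570 nm to give IC50. Two or more independent experiments were run in triplicate.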

In assay [7] the test system is Leishmania donovani. In words: Growth inhibition of Leishmania donovani AG83 amastigotes transfected with episomal ODC gene construct overproducing ODC. It counts as functional, organism-based.
Assay [8] relates to Leishmania donovani. In words: Growth inhibition of Leishmania donovani promastigotes S1 LV patient isolate in J774A.1 cells after 5 days. It is filed as functional, organism-based.
The test system of assay [9] is Leishmania donovani. In words: Growth inhibition of Leishmania donovani amastigotes S1 LV patient isolate in J774A.1 cells after 5 days. It counts as functional, organism-based. The following applies: J774.A1, 120 h. In a few lines:
(§2)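 J774A.1 murine macrophages kept at 37°C in RPMI 1640 with 10% FBS. 1 x 10^5 cells per well were infected with 1 x 10^6 stationary-phase luciferase-expressing (pGL-NEO LUC) promastigotes in M-199 with 10% FBS. Free parasites were washed off after 3 h, then drug was added at a range of concentrations for 5 days. Luciferase was read from washed adherent macrophages, and IC50 was taken from a concentration vs RLU plot.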

Assay [10] concerns Leishmania donovani. In words: Growth inhibition of Leishmania donovani SAG-resistant R1 LV patient isolate promastigotes in J774A.1 cells after 5 days. It counts as functional, organism-based.
Assay [11] deals with Leishmania donovani. In words: Growth inhibition of Leishmania donovani SAG-resistant R1 LV patient isolate amastigotes in J774A.1 cells after 5 days. The settings on record: J774.A1, 120 h. It is filed as functional, organism-based. In outline: as §2
Assay [12] has as its system Leishmania donovani. In words: Growth inhibition of Leishmania donovani SAG-resistant R2 LV patient isolate promastigotes in J774A.1 cells after 5 days. It counts as functional, organism-based.
The subject of assay [13] is Leishmania donovani. In words: Growth inhibition of Leishmania donovani SAG-resistant R2 LV patient isolate amastigotes in J774A.1 cells after 5 days. It is filed as functional, organism-based. The settings on record: J774.A1, 120 h. In outline: as §2
The test system of assay [14] is Leishmania donovani. In words: Growth inhibition of Leishmania donovani SAG-resistant GE1 LV patient isolate promastigotes in J774A.1 cells after 5 days. It is filed as functional, organism-based.
Assay [15] relates to Leishmania donovani. In words: Growth inhibition of Leishmania donovani SAG-resistant GE1 LV patient isolate amastigotes in J774A.1 cells after 5 days. It counts as functional, organism-based. The following applies: J774.A1, 120 h. In a few lines: as §2
The subject of assay [16] is Leishmania donovani. In words: Reversal of growth inhibition of Leishmania donovani promastigotes at 50uM after 24 hrs of 1 mM putrescine treatment. It is filed as functional, organism-based. In outline:
(§3)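 Promastigotes grown at 22°C in M-199 (Hanks' salts, 25 mM HEPES, 10% FBS, 100 µg/ml gentamicin) with 50 µM drug. 1 mM putrescine or spermidine was added after 24 h or 48 h of treatment. Growth was followed over 120 h by hemocytometer counts every 24 h. Mean ± SD of three determinations.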

The test system of assay [17] is Leishmania donovani. In words: Reversal of growth inhibition of Leishmania donovani promastigotes at 50 uM after 48 hrs of 1 mM spermidine treatment. It is filed as functional, organism-based. In a few lines:
as §3

Assay [18] concerns Leishmania donovani. In words: Reversal of growth inhibition of Leishmania donovani promastigotes at 50uM after 48 hrs of 1 mM putrescine treatment. It is filed as functional, organism-based. In a few lines:
as §3

Assay [19] has as its system Leishmania donovani. In words: Reversal of growth inhibition of Leishmania donovani promastigotes at 50 uM after 24 hrs of 1 mM spermidine treatment. It is filed as functional, organism-based. In outline:
as §3

Assay [20] has as its system Leishmania donovani. In words: Growth inhibition of wild type Leishmania donovani AG83 promastigotes after 72 hrs by MTT method. The following applies: AG83, 72 h.
Assay [21] has as its system Leishmania donovani. In words: Growth inhibition of wild type Leishmania donovani AG83 amastigotes in J774A.1 after 5 days by luciferase reporter assay. The following applies: AG83, J774.A1, 120 h. In general terms: Reporter assays use an easily measured gene product as a stand-in for the process of interest.

Activity calls are given as the source filed them. The calls are words filed in the database; no cut-off is given here.

Broadly, the IC50 is the concentration that inhibits the measured activity by half. One may read the inhibition as the drop in the measured response relative to a control, in per cent.

As to `NCCCON`, the IC50 in assay [1] is over 200 µM; in assay [6], 155 µM; in assay [7], over 100 µM; in assay [8], 19 µM; in assay [9], 10 µM; in [10] it was over 400 µM. Besides, the IC50 in assay [11] was over 200 µM; in [12] it was 46 µM; in assay [13], over 200 µM; in [14], over 400 µM; in assay [15], over 200 µM; in assay [20], 42 µM. In assay [21], the midpoint of inhibition, the IC50, lay at 5 µM. The same compound came in with an inhibition in assay [2] of 76%. Moreover, the Activity in assay [3] was found to be 70%; in assay [4] it was 44%; in assay [5] it was 79%. For the same compound, the result in assay [16], in assay [17], in assay [18] and in [19] was Active.

As for `NCCCC(N)(C(=O)O)C(F)F` (stereo not drawn) [EFLORNITHINE], the figures for the IC50 in [20] and in [21] were over 10000 µM and 50 µM, respectively.

Source of the values: ChEMBL document CHEMBL1142176, “Antileishmanial effect of 3-aminooxy-1-aminopropane is due to polyamine depletion” (Antimicrob Agents Chemother, 2007).
